Data as given in ChEMBL document CHEMBL2384936, “Synthesis and evaluation of antimicrobial activity of hydrazones derived from 3-oxido-1H-imidazole-4-carbohydrazides” (Eur J Med Chem, 2013).
Converted amounts (≈) assume the structure as drawn. The source made the active and inactive calls. The calls are words filed in the database; no cut-off is given here.

Columns and labels:
[1] = system: Staphylococcus epidermidis; experiment: Bactericidal activity against Staphylococcus epidermidis ATCC 12228 after 18 hrs by broth microdilution method; format: functional; settings: ATCC 12228, 18 h
How it was run: (§1)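 Broth microdilution, then contents of wells without visible growth plated onto Mueller–Hinton agar and incubated 35 °C for 18 h. Triplicates, per CLSI.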

[2] = system: Staphylococcus aureus; experiment: Bactericidal activity against Staphylococcus aureus ATCC 29213 after 18 hrs by broth microdilution method; format: functional; settings: ATCC 29213, 18 h; how it was run: as §1
[3] = system: Staphylococcus aureus; experiment: Bactericidal activity against Staphylococcus aureus ATCC 6538 after 18 hrs by broth microdilution method; format: functional; settings: ATCC 6538, 18 h; how it was run: as §1
[4] = system: Escherichia coli; experiment: Bactericidal activity against Escherichia coli NCTC 8192 after 18 hrs by broth microdilution method; format: functional; how it was run: as §1
[5] = system: Staphylococcus epidermidis; experiment: Antibacterial activity against Staphylococcus epidermidis ATCC 12228 assessed as growth inhibition after 18 hrs by broth microdilution method; format: functional; settings: ATCC 12228, 18 h
How it was run: (§2)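 Frozen stocks (-80 °C, tryptic soy broth with 15% glycerol); S. aureus subcultured on blood agar and identified by catalase, coagulase and clumping factor. Inoculum at 0.5 McFarland. MIC = lowest concentration preventing growth; triplicates, per CLSI.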

[6] = system: Staphylococcus aureus; experiment: Antibacterial activity against Staphylococcus aureus ATCC 29213 assessed as growth inhibition after 18 hrs by broth microdilution method; format: functional; settings: ATCC 29213, 18 h
How it was run: (§3)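 Broth microdilution in Mueller–Hinton broth with 1–600 µg/mL compound added from DMSO stocks. Inoculum adjusted to 0.5 McFarland. Strains stored at -80 °C and subcultured on blood agar before use. Incubation 37 °C for 18 h with OD600 read. MIC taken as the lowest concentration preventing growth, run in triplicate following CLSI. Vancomycin and oxacillin served as controls.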

[7] = system: Staphylococcus aureus; experiment: Antibacterial activity against Staphylococcus aureus ATCC 6538 assessed as growth inhibition after 18 hrs by broth microdilution method; format: functional; settings: ATCC 6538, 18 h; how it was run: as §3
[8] = system: Escherichia coli; experiment: Antibacterial activity against Escherichia coli NCTC 8192 assessed as growth inhibition after 18 hrs by broth microdilution method; format: functional; how it was run: as §2
[9] = system: Staphylococcus aureus; experiment: Bactericidal activity against Staphylococcus aureus isolate D20 derived from bone after 18 hrs by broth microdilution method; format: functional; settings: isolate D20, 18 h; how it was run: as §1
[10] = system: Staphylococcus aureus; experiment: Bactericidal activity against Staphylococcus aureus isolate D17 derived from bone after 18 hrs by broth microdilution method; format: functional; settings: isolate D17, 18 h; how it was run: as §1
[11] = system: Staphylococcus aureus; experiment: Bactericidal activity against Staphylococcus aureus isolate D15 derived from bone after 18 hrs by broth microdilution method; format: functional; settings: isolate D15, 18 h; how it was run: as §1
[12] = system: Staphylococcus aureus; experiment: Bactericidal activity against Staphylococcus aureus isolate D14 derived from bone after 18 hrs by broth microdilution method; format: functional; settings: isolate D14, 18 h; how it was run: as §1
[13] = system: Staphylococcus aureus; experiment: Bactericidal activity against Staphylococcus aureus isolate F12 derived from ulcer and furuncle after 18 hrs by broth microdilution method; format: functional; settings: isolate F12, 18 h; how it was run: as §1
[14] = system: Staphylococcus aureus; experiment: Bactericidal activity against Staphylococcus aureus isolate F7 derived from ulcer and furuncle after 18 hrs by broth microdilution method; format: functional; settings: isolate F7, 18 h; how it was run: as §1
[15] = system: Staphylococcus aureus; experiment: Bactericidal activity against Staphylococcus aureus isolate F1 derived from ulcer and furuncle after 18 hrs by broth microdilution method; format: functional; settings: isolate F1, 18 h; how it was run: as §1
[16] = system: Staphylococcus aureus; experiment: Bactericidal activity against Staphylococcus aureus isolate D12 derived from ulcer and furuncle after 18 hrs by broth microdilution method; format: functional; settings: isolate D12, 18 h; how it was run: as §1
[17] = system: Staphylococcus aureus; experiment: Bactericidal activity against Staphylococcus aureus isolate C19 derived from naso-pharynx after 18 hrs by broth microdilution method; format: functional; settings: isolate C19, 18 h; how it was run: as §1
[18] = system: Staphylococcus aureus; experiment: Bactericidal activity against Staphylococcus aureus isolate C8 derived from naso-pharynx after 18 hrs by broth microdilution method; format: functional; settings: isolate C8, 18 h; how it was run: as §1
[19] = system: Staphylococcus aureus; experiment: Bactericidal activity against Staphylococcus aureus isolate C7 derived from naso-pharynx after 18 hrs by broth microdilution method; format: functional; settings: isolate C7, 18 h; how it was run: as §1
[20] = system: Staphylococcus aureus; experiment: Bactericidal activity against Staphylococcus aureus isolate C4 derived from naso-pharynx after 18 hrs by broth microdilution method; format: functional; settings: isolate C4, 18 h; how it was run: as §1
[21] = system: Staphylococcus aureus; experiment: Antibacterial activity against Staphylococcus aureus isolate D20 derived from bone assessed as growth inhibition after 18 hrs by broth microdilution method; format: functional; settings: isolate D20, 18 h; how it was run: as §2
[22] = system: Staphylococcus aureus; experiment: Antibacterial activity against Staphylococcus aureus isolate D17 derived from bone assessed as growth inhibition after 18 hrs by broth microdilution method; format: functional; settings: isolate D17, 18 h; how it was run: as §2
[23] = system: Staphylococcus aureus; experiment: Antibacterial activity against Staphylococcus aureus isolate D15 derived from bone assessed as growth inhibition after 18 hrs by broth microdilution method; format: functional; settings: isolate D15, 18 h; how it was run: as §2
[24] = system: Staphylococcus aureus; experiment: Antibacterial activity against Staphylococcus aureus isolate D14 derived from bone assessed as growth inhibition after 18 hrs by broth microdilution method; format: functional; settings: isolate D14, 18 h; how it was run: as §2
[25] = system: Staphylococcus aureus; experiment: Antibacterial activity against Staphylococcus aureus isolate F12 derived from ulcer and furuncle assessed as growth inhibition after 18 hrs by broth microdilution method; format: functional; settings: isolate F12, 18 h; how it was run: as §2
[26] = system: Staphylococcus aureus; experiment: Antibacterial activity against Staphylococcus aureus isolate F7 derived from ulcer and furuncle assessed as growth inhibition after 18 hrs by broth microdilution method; format: functional; settings: isolate F7, 18 h; how it was run: as §2
[27] = system: Staphylococcus aureus; experiment: Antibacterial activity against Staphylococcus aureus isolate F1 derived from ulcer and furuncle assessed as growth inhibition after 18 hrs by broth microdilution method; format: functional; settings: isolate F1, 18 h; how it was run: as §2
[28] = system: Staphylococcus aureus; experiment: Antibacterial activity against Staphylococcus aureus isolate D12 derived from ulcer and furuncle assessed as growth inhibition after 18 hrs by broth microdilution method; format: functional; settings: isolate D12, 18 h; how it was run: as §2
[29] = system: Staphylococcus aureus; experiment: Antibacterial activity against Staphylococcus aureus isolate C19 derived from naso-pharynx assessed as growth inhibition after 18 hrs by broth microdilution method; format: functional; settings: isolate C19, 18 h; how it was run: as §2
[30] = system: Staphylococcus aureus; experiment: Antibacterial activity against Staphylococcus aureus isolate C8 derived from naso-pharynx assessed as growth inhibition after 18 hrs by broth microdilution method; format: functional; settings: isolate C8, 18 h; how it was run: as §2
[31] = system: Staphylococcus aureus; experiment: Antibacterial activity against Staphylococcus aureus isolate C7 derived from naso-pharynx assessed as growth inhibition after 18 hrs by broth microdilution method; format: functional; settings: isolate C7, 18 h; how it was run: as §2
[32] = system: Staphylococcus aureus; experiment: Antibacterial activity against Staphylococcus aureus isolate C4 derived from naso-pharynx assessed as growth inhibition after 18 hrs by broth microdilution method; format: functional; settings: isolate C4, 18 h; how it was run: as §2
[33] = system: Candida albicans; experiment: Antifungal activity against Candida albicans ATCC 10231 assessed as growth inhibition at 1 to 600 ug/mL after 18 hrs by broth microdilution method; format: functional, organism-based
[34] = system: Pseudomonas aeruginosa; experiment: Antibacterial activity against Pseudomonas aeruginosa NCTC 6249 assessed as growth inhibition at 1 to 600 ug/mL after 18 hrs by broth microdilution method; format: functional, organism-based
[35] = system: Staphylococcus epidermidis; experiment: Antibacterial activity against Staphylococcus epidermidis ATCC 12228 assessed as growth inhibition at 1 to 600 ug/mL after 18 hrs by broth microdilution method; format: functional, organism-based
[36] = system: Enterococcus faecalis; experiment: Antibacterial activity against Enterococcus faecalis ATCC 29212 assessed as growth inhibition at 1 to 600 ug/mL after 18 hrs by broth microdilution method; format: functional, organism-based
[37] = system: Proteus mirabilis; experiment: Antibacterial activity against Proteus mirabilis ATCC 29906 assessed as growth inhibition at 1 to 600 ug/mL after 18 hrs by broth microdilution method; format: functional
[38] = system: Escherichia coli; experiment: Antibacterial activity against Escherichia coli NCTC 8192 assessed as growth inhibition at 1 to 600 ug/mL after 18 hrs by broth microdilution method; format: functional, organism-based
[39] = system: Staphylococcus aureus; experiment: Antibacterial activity against Staphylococcus aureus ATCC 6538 assessed as growth inhibition at 1 to 600 ug/mL after 18 hrs by broth microdilution method; format: functional, organism-based
How it was run: as §2, with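 “McFarland. DMSO-dissolved compounds 1–600 µg/mL in Mueller–Hinton broth, 37 °C 18 h, OD600 read with and without compound.” for “McFarland.”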

[40] = system: Proteus vulgaris; experiment: Antibacterial activity against Proteus vulgaris ATCC 49990 assessed as growth inhibition at 1 to 600 ug/mL after 18 hrs by broth microdilution method; format: functional, organism-based
[41] = system: Staphylococcus aureus; experiment: Antibacterial activity against Staphylococcus aureus ATCC 29213 assessed as growth inhibition at 1 to 600 ug/mL after 18 hrs by broth microdilution method; format: functional, organism-based
How it was run: as §2, with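 “McFarland. DMSO-dissolved compounds 1–600 µg/mL in Mueller–Hinton broth, 37 °C 18 h, OD600 read with and without compound.” for “McFarland.”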

O=C1CN(/N=C/c2ccc([N+](=O)[O-])o2)C(=O)N1 [NITROFURANTOIN]
MBC [1]: 32 µg/mL (≈ 134 µM)
MBC [2]: 32 µg/mL (≈ 134 µM)
MBC [3]: 32 µg/mL (≈ 134 µM)
MBC ([4]; NCTC 8192, 18 h): 32 µg/mL (≈ 134 µM)
MIC [5]: 8 µg/mL (≈ 33.6 µM)
MIC [6]: 16 µg/mL (≈ 67.2 µM)
MIC [7]: 16 µg/mL (≈ 67.2 µM)
MIC ([8]; NCTC 8192, 18 h): 16 µg/mL (≈ 67.2 µM)

CN[C@H](CC(C)C)C(=O)N[C@H]1C(=O)N[C@@H](CC(N)=O)C(=O)N[C@H]2C(=O)N[C@H]3C(=O)N[C@H](C(=O)N[C@H](C(=O)O)c4cc(O)cc(O)c4-c4cc3ccc4O)[C@H](O)c3ccc(c(Cl)c3)Oc3cc2cc(c3O[C@@H]2O[C@H](CO)[C@@H](O)[C@H](O)[C@H]2O[C@H]2C[C@](C)(N)[C@H](O)[C@H](C)O2)Oc2ccc(cc2Cl)[C@H]1O [VANCOMYCIN]
MBC [9]: 75 µg/mL (≈ 51.8 µM)
MBC [10]: 75 µg/mL (≈ 51.8 µM)
MBC [11]: 75 µg/mL (≈ 51.8 µM)
MBC [12]: 75 µg/mL (≈ 51.8 µM)
MBC [13]: 10 µg/mL (≈ 6.9 µM)
MBC [14]: 35 µg/mL (≈ 24.2 µM)
MBC [15]: 75 µg/mL (≈ 51.8 µM)
MBC [16]: 75 µg/mL (≈ 51.8 µM)
MBC [17]: 75 µg/mL (≈ 51.8 µM)
MBC [18]: 75 µg/mL (≈ 51.8 µM)
MBC [19]: 35 µg/mL (≈ 24.2 µM)
MBC [20]: 10 µg/mL (≈ 6.9 µM)
MIC [21]: 75 µg/mL (≈ 51.8 µM)
MIC [22]: 75 µg/mL (≈ 51.8 µM)
MIC [23]: 75 µg/mL (≈ 51.8 µM)
MIC [24]: 75 µg/mL (≈ 51.8 µM)
MIC [25]: 10 µg/mL (≈ 6.9 µM)
MIC [26]: 35 µg/mL (≈ 24.2 µM)
MIC [27]: 75 µg/mL (≈ 51.8 µM)
MIC [28]: 75 µg/mL (≈ 51.8 µM)
MIC [29]: 75 µg/mL (≈ 51.8 µM)
MIC [30]: 75 µg/mL (≈ 51.8 µM)
MIC [31]: 35 µg/mL (≈ 24.2 µM)
MIC [32]: 10 µg/mL (≈ 6.9 µM)
MBC [1]: 3 µg/mL (≈ 2.07 µM)
MBC [2]: 3 µg/mL (≈ 2.07 µM)
MBC [3]: 1.5 µg/mL (≈ 1.04 µM)
MBC [4]: inactive
MIC [5]: 3 µg/mL (≈ 2.07 µM)
MIC [6]: 1.5 µg/mL (≈ 1.04 µM)
MIC [7]: 1.5 µg/mL (≈ 1.04 µM)
MIC [8]: inactive

Cc1c(C(=O)N/N=C/c2ccccc2O)[n+]([O-])cn1Cc1ccccc1
Activity [33]: inactive
Activity [34]: inactive
Activity [35]: inactive
Activity [36]: inactive
Activity [37]: inactive
Activity [38]: inactive
Activity [39]: inactive
Activity [40]: inactive
Activity [41]: inactive

Cc1c(C(=O)N/N=C/c2ccc(N(C)C)cc2)[n+]([O-])cn1Cc1ccccc1
Activity [33]: inactive
Activity [34]: inactive
Activity [35]: inactive
Activity [36]: inactive
Activity [37]: inactive
Activity [38]: inactive
Activity [39]: inactive
Activity [40]: inactive
Activity [41]: inactive

Cc1c(C(=O)N/N=C/c2ccccc2)[n+]([O-])cn1Cc1ccccc1
Activity [33]: inactive
Activity [34]: inactive
Activity [35]: inactive
Activity [36]: inactive
Activity [37]: inactive
Activity [38]: inactive
Activity [39]: inactive
Activity [40]: inactive
Activity [41]: inactive

COc1ccc(/C=N/NC(=O)c2c(C)n(Cc3ccccc3)c[n+]2[O-])cc1
Activity [33]: inactive
Activity [34]: inactive
Activity [35]: inactive
Activity [36]: inactive
Activity [37]: inactive
Activity [38]: inactive
Activity [39]: inactive
Activity [40]: inactive
Activity [41]: inactive
